Compound activity: PubChem BioAssay, Sanford-Burnham Center for Chemical Genomics
Scp1 inh – inhibitors of human Scp-1 phosphatase. Q9GZU7. Recombinant Scp1, phosphopeptide, malachite green phosphate absorbance. inhibition, % at 20 µM. 340,000 compounds, 0.88% hits. AID 493091;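 active = inhibition above about 50% at 20 µM, limit read from the data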
Target sequence (Q9GZU7 76-261 limits assumed): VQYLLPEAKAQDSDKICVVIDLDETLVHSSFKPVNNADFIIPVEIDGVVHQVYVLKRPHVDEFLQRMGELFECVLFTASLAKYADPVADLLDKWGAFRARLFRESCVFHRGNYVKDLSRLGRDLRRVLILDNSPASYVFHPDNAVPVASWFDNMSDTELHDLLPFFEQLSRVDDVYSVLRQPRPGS
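Test system: SCP-1 phosphatase catalytic domain, residues 76-261; measured by: colorimetric phosphate reagent with accelerator and stabiliser, absorbance at 630 nm; timing: enzyme reaction 45 min at room temperature, colour 5 min, stabilisation 30 min; also added: Phosphorylated 17-residue peptide substrate; compound dosing: one concentration, 20 µM, with 1.0% DMSO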
STEP block – blocks human striatal-enriched tyrosine phosphatase. 360,000 compounds, 0.25% hits. recombinant STEP, OMFP fluorogenic substrate, fluorescence. inhibition, % at 20 µM. P54829;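 active = inhibition at 20 µM, scaled per plate between control wells, above about 37%, limit read from the data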
Target sequence (P54829 whole entry, looked up): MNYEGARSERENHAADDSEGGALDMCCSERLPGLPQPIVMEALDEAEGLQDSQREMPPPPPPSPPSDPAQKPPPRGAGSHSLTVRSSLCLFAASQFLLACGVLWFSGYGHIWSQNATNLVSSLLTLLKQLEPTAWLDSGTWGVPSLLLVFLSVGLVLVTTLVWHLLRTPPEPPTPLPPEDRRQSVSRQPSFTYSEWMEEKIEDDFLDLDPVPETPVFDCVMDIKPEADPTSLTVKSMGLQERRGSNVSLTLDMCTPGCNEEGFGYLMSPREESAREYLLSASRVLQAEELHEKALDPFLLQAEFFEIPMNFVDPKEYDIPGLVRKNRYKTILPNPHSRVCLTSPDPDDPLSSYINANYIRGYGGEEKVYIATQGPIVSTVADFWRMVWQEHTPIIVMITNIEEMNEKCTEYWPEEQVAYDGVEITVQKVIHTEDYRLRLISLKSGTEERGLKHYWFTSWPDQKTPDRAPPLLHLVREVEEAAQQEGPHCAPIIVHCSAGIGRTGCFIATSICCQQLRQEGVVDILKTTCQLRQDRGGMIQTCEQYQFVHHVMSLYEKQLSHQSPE
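Assay system: isolated STEP enzyme. Buffer or medium: pH 6.0 Bis-Tris with DTT and Tween 20. Also added: fluorogenic phosphatase substrate OMFP at 25 µM final. Dosing: 20 µM, 1% DMSO. Timing: 20 min reaction, room temperature, in the dark. Measured by: fluorescence intensity, excitation 480 nm, emission 540 nm. Evaluation: normalized % inhibition.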
DNMT1 inh – inhibitors of human DNMT1; 360,000 compounds, 0.83% hits; DNMT1 molecular beacon, Hinp1I cleavage, fluorescence; P26358; inhibition (reported as % activation of signal), % at 10 µM; in the data active = inhibition above about 50%
Rpn11 inh – Rpn11 (human) deubiquitinase inhibition. O00487. human 26S proteasome, Ub4-pepOG fluorescence polarization; 20S core pre-blocked with epoxomicin. 360,000 compounds, 0.59% hits. inhibition, % at 20 µM;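 active = inhibition at 20 µM, scaled to each plate's controls, above about 33%, limit read from the data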
LMPTP inh – LMPTP (human) inhibition; P24666; recombinant LMPTP-A, OMFP fluorogenic substrate, fluorescence intensity; inhibition, % at 20 µM; 360,000 compounds, 0.22% hits;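 active = compounds that cut the enzyme signal by at least half of the control window in the single-dose screen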
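Test system: LMPTP-A, protein tyrosine phosphatase of low molecular weight; Input: 0.625 nM enzyme; Incubation: 50 min dark incubation at room temperature; Signal: endpoint fluorescence intensity from OMFP dephosphorylation; Read-out basis: % inhibition versus control wells.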
Scp-1 conf – confirmation of human Scp-1 phosphatase inhibitors. shares compounds with Scp1 inh. inhibition, % at 20 µM. AID 540281. recombinant SCP-1 catalytic domain, phosphate release, malachite green absorbance. 2,500 compounds, 61% hits;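 active = inhibition of at least 30% at 20 µM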
MG interference – counter-screen for Scp-1 inhibitors: colorimetric interference; shares compounds with Scp1 inh; Colorimetric interference counterscreen, malachite green absorbance 630 nm; apparent inhibition (interference), % at 20 µM; 2,500 tested, under 10 active; AID 540313;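 active = inhibition of at least 30% at 20 µM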;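 note: compounds added after enzyme reaction finished so only phosphate colour detection is probed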
Scp1 DSF – Scp-1 (human) binding by thermal shift. shares compounds with Scp1 inh. Recombinant SCP1, Sypro Orange thermal shift Tm. thermal shift relative to vanadate control, % at 40 µM. 1,500 compounds, 25% hits;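 active = substances whose mean melting-temperature shift, as a percentage of the reference inhibitor's shift, reaches about 5.3%, limit read from the data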
DNMT1 interf DR – counter-screen for DNMT1 inhibitors: spectral interference, dose response. shares compounds with DNMT1 inh. molecular beacon fluorescence. IC50, µM. 200 tested, under 10 active. AID 602382; call rule not given here
DNMT1 confirm – confirmation of human DNMT1 inhibitors; shares compounds with DNMT1 inh; DNMT1 molecular beacon HinP1I cleavage, fluorescence; inhibition, % at 10 µM; 2,300 compounds, 8% hits; AID 602385;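 active = average inhibition of at least 30% in the single-concentration confirmation test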
DNMT1 interf – beacon fluorescence artifact counter-screen. shares compounds with DNMT1 inh. DNMT1 molecular beacon spectral interference counterscreen, fluorescence 485/520. activation (fluorescence interference), % at 10 µM. 2,300 compounds, 1% hits. AID 602387;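 active = activation of at least 30% at 10 µM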;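 note: DNMT1 catalytic domain with a HinP1I cleavage step and a FAM/dabcyl DNA beacon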
Rpn11 inh conf – Rpn11 inhibition confirmation, single concentration. purified human 26S proteasome, Ub4-pepOG fluorescence polarization; proteasome pretreated with epoxomicin. shares compounds with Rpn11 inh. 1,900 compounds, 29% hits. inhibition, % at 20 µM. AID 602318
MMP-2 inh – blocks human MMP-2, flagging nonselective RPN11 hits | shares compounds with Rpn11 inh | recombinant MMP-2, FRET peptide cleavage fluorescence | inhibition, % at 20 µM | 1,900 compounds, 4% hits;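 note: human MMP-2 activated beforehand with APMA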
Thrombin FP – counter-screen for RPN11 inhibitors: inhibition of bovine thrombin; shares compounds with Rpn11 inh; bovine thrombin cleavage of Ub4-pepOG, fluorescence polarization; inhibition, % at 20 µM; 1,900 compounds, 13% hits; AID 602333;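 active = mean inhibition at least 40% at 20 µM, or signal 3 deviations below plate average, so some actives read negative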
STEP inh conf – STEP (human) phosphatase inhibition, single concentration confirmation | shares compounds with STEP block | recombinant STEP, OMFP fluorogenic substrate, fluorescence | inhibition, % at 20 µM | 520 compounds, 32% hits; call rule not given here
Hits are given with their value; – = inactive; · = no result given. This is a sample that favours compounds with a hit; in the whole collection about 2% have one here. Cut-off read from the data, not from the text of the source, unless noted: active = inhibition above about 40%; inactive = the rest.

SMILES | Scp1 inh | STEP block | DNMT1 inh | Rpn11 inh | LMPTP inh | DNMT1 confirm | DNMT1 interf | others
O=C(O)Cn1cc(C(=O)c2ccccc2F)c2ccccc21 | – | – | – | – | – | · | ·
CC(C)c1ccc(N2C(=O)NC(=O)/C(=C/C=C/c3ccco3)C2=O)cc1 | – | – | 85.7 | · | – | – | –
C=C(C)[C@@]12OC3(c4ccccc4)O[C@@H]1C1[C@@H]4O[C@]4(CO)[C@@H](O)[C@]4(O)C(=O)C(C)=C[C@H]4[C@@]1(O3)[C@H](C)[C@H]2OC(=O)/C=C/C=C/c1ccccc1 (stereo not given in full) | – | – | – | – | – | · | ·
C=CCNC(=O)c1c(N)n(Cc2ccco2)c2nc3ccccc3nc12 | – | – | 101.6 | – | – | – | –
COC(=O)C1=C(c2cccc(OC)c2OC)C[C@@H]2CC[C@H]1N2C(=O)NCCCOC(C)C | – | – | – | – | – | · | ·
CC(=NCc1ccco1)c1c(O)n(-c2ccccc2)c(=O)[nH]c1=O | – | – | – | – | – | · | ·
CC(C)Oc1cc(-n2c(=S)[nH]c3ccccc3c2=O)c(Cl)cc1Cl | – | – | – | – | – | · | ·
O=Cc1c(C(=O)O)n(Cc2ccc(Cl)cc2)c2ccccc12 | – | – | 94.9 | · | – | – | –
CCCCCCn1c(=O)c(C(=O)Nc2ncccc2O)c(O)c2ccccc21 | – | – | 70.4 | – | – | – | –
CCOC(=O)C1SC2(C(F)(F)F)CC1(O)c1c(C)cc(C)nc1O2 (stereo not given) | – | – | – | – | – | · | ·
O=C1NC(=O)C(=Cc2ccc(SC3CCCCC3)o2)C(=O)N1 | 53.2 | – | 86.5 | – | – | – | – | Scp-1 conf=74.8;MG interference=–;Scp1 DSF=–
CN1/C(=C\C=C2C(=O)NC(=S)NC2=O)C(C)(C)c2ccccc21 | – | – | 80.8 | – | – | 55.1 | 51.2
Cc1cccc(N2C(=O)NC(=O)/C(=C\c3ccc4c(c3)CCCN4Cc3ccccc3)C2=O)c1 | – | – | – | · | – | · | ·
O=C1NC(=O)C(=Cc2ccc(-c3cc(Cl)ccc3[N+](=O)[O-])o2)C(=O)N1 | 69.3 | – | 78.5 | – | – | – | –
CCC(=O)[C@@H](C)[C@@H](O)[C@H](C)C[C@@H](C)C1OC(=O)C[C@@]2(O)CC=C(C)C(O2)C(C)=CCCC[C@H](O[C@H]2C[C@@H](OC(N)=O)[C@H](O)[C@@H](C)O2)C=C[C@H](C)C[C@H]1C (stereo not given in full) | · | · | · | · | – | · | ·
COc1cccc2c1cc([N+](=O)[O-])c1c(C(=O)O)cc3c(c12)OCO3 | – | – | – | – | – | · | ·
Cc1cc(/C=C2\C(=O)NC(=O)N(c3ccccc3F)C2=O)c(C)n1-c1cc(C(=O)O)cc(C(=O)O)c1 | 54.7 | 41.6 | 87.2 | – | – | – | – | Scp-1 conf=31.7;MG interference=–;Scp1 DSF=9.9;DNMT1 interf DR=–
COc1cc(O)c2c(c1)/C=C/C[C@H](O)[C@H](O)C(=O)CCC[C@H](C)OC2=O | · | – | – | – | – | · | ·
CCN1CCC(NCC2CCCCC2)CC1 | – | – | – | – | – | · | ·
O=C(O)CCn1cc(C=C2C(=O)NC(=O)NC2=O)c(-c2ccc(Br)cc2)n1 | – | – | – | – | – | · | ·
CN(C(=O)CN1CC=C(c2ccccc2)CC1)c1c(N)n(Cc2ccccc2)c(=O)[nH]c1=O | – | – | – | – | – | · | ·
COc1cc2c(cc1OC)-c1c(OC)c(OC)cc3c1[C@H](C2)[N+](C)(C)CC3 | 54.8 | – | – | – | – | · | · | Scp-1 conf=–;MG interference=–
O=P1(NCCCn2cc[n+](Cc3nc4ccccc4[nH]3)c2)C=C(c2ccccc2)OC(c2ccccc2)=C1 | – | – | – | – | – | · | ·
CCN(CC)P(=O)(NC(=O)C(Cl)(Cl)Cl)N(CC)CC.[Cl-].[Cl-].[Cl-].[Nd+3] | 101.3 | 87.2 | – | 62.8 | – | · | · | Scp-1 conf=70.3;MG interference=–;Scp1 DSF=–;Rpn11 inh conf=–;MMP-2 inh=–;Thrombin FP=–;STEP inh conf=25.3
C[C@H]1[C@H](OC(=O)CCC(=O)NCc2ccc(C(=O)O)cc2)O[C@@H]2O[C@@]3(C)CC[C@H]4[C@H](C)CC[C@@H]1C24OO3 | – | – | – | – | – | · | ·
SMILES | Scp1 inh | STEP block | DNMT1 inh | Rpn11 inh | LMPTP inh | DNMT1 confirm | DNMT1 interf | others
CN(C)[C@@H]1C(=O)C(C(N)=O)=C(O)[C@@]2(O)C(=O)C3=C(O)c4c(O)ccc(Cl)c4[C@@](C)(O)C3C[C@@H]12 (stereo not given in full) | – | – | 55.7 | – | – | – | –
CCC(C)N1C(=O)/C(=C/c2ccc3c(c2)CCN3CCCCl)C(=O)NC1=S (stereo not given) | – | – | 85.1 | · | – | – | –
Cn1cccc1/C=C1/C(=O)NC(=S)N(Cc2ccc(F)cc2)C1=O | – | – | 90.8 | – | – | 105.2 | – | DNMT1 interf DR=–
COc1cc2c3c(c1OC)-c1cc(O)ccc1CC3NCC2 (stereo not given) | – | – | – | – | – | · | ·
CCCCN1C(=O)/C(=C/c2ccc(N(C)C)cc2)C(=O)N(Cc2ccco2)C1=O | – | – | 80.0 | · | – | – | –
N/C(=N\N=C/c1ccc(-c2ccc(O)c(C(=O)O)c2)o1)N[N+](=O)[O-] | 80.0 | 70.9 | 87.6 | – | – | 96.4 | – | DNMT1 interf DR=–
Cc1ccc2c(c1Cl)NC(C(=O)O)C1CC(Sc3ccccc3[N+](=O)[O-])C(Cl)C21 (stereo not given) | 59.5 | – | 70.7 | – | – | – | – | Scp-1 conf=65.1;MG interference=–;Scp1 DSF=17.7
COc1ccc(CN2C(=O)NC(=O)/C(=C/c3ccoc3)C2=O)cc1 | 71.5 | 67.6 | 100.8 | 186.4 | – | – | – | Scp-1 conf=70.6;MG interference=–;Scp1 DSF=–;Rpn11 inh conf=96.4;MMP-2 inh=43.9;Thrombin FP=–
CCCCn1c(NC(=O)c2ccc(Br)o2)c(C(=O)OCC)c2nc3ccccc3nc21 | – | – | 70.3 | – | – | – | –
O=C1NC(=O)N(Cc2ccco2)C(=O)/C1=C/c1cccn1CCOc1ccccc1Cl | – | – | 69.5 | – | – | – | –
